The results in this text go back to ChEMBL document CHEMBL4425103, “Diving into the Water: Inducible Binding Conformations for BRD4, TAF1(2), BRD9, and CECR2 Bromodomains” (J Med Chem, 2016).

Usually ΔTm stands for the change in melting temperature against a reference sample. As a reminder, the IC50 is the concentration that gives 50% inhibition. What is called Kd is the constant that tells how readily two partners part at equilibrium.

The species entered for assay [1] is Homo sapiens. Briefly: Selectivity index, ratio of IC50 for recombinant His-tagged BRPF1 (unknown origin) to IC50 for recombinant His-tagged CECR2 (unknown origin). Summed up:
(§1)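 Protein and then probe were added, 10 min each. Anti-His-europium (0.2 nM) plus SA-APC was read after 40 min. 10-point titrations (N=2), ≥2 independent runs, 4-parameter Hill fit. Index is the ratio of the two IC50s.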

Assay [2] has as its target Chromatin remodeling regulator CECR2 (Homo sapiens, UniProt Q9BXF3). Nature of the assay: Binding affinity to wild type CECR2 (unknown origin) assessed as change in melting temperature at 10 uM by SYPRO red dye based differential scanning fluorimetry. Summed up:
(§2)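 Differential scanning fluorimetry: aggregate removed by centrifugation, then bromodomain at 4 µM final with 10X SYPRO Red, 10 µM compound and 0.2% DMSO in 20 mM HEPES pH 7.7, 100 mM NaCl. Heated 25 to 95 °C, fluorescence read at 1 °C steps. Apparent Tm taken from melt curves; mean of at least five wells for CECR2.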
Background: Differential scanning fluorimetry follows unfolding on heating by fluorescence.

The target of assay [3] is T1, Bromodomain-containing protein 9 (Homo sapiens, UniProt Q9H8M2).
T1 sequence (Q9H8M2 whole entry): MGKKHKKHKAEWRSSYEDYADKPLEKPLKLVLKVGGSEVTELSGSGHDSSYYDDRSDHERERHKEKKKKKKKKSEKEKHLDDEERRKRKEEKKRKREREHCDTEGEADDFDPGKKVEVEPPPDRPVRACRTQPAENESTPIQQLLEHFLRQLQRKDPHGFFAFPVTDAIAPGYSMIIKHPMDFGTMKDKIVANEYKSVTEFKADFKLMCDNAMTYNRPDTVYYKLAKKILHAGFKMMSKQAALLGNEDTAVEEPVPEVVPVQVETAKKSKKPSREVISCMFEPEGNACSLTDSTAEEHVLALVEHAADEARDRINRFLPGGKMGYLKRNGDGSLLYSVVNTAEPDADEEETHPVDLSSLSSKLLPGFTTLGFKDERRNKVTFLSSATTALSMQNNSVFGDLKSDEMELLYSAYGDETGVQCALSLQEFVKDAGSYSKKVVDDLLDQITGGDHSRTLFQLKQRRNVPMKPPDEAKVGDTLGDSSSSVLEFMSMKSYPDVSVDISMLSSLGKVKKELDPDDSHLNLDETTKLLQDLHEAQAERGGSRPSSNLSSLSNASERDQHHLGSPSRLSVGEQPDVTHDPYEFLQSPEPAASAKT
Nature of the assay: Displacement of biotinylated JQ1 analog from recombinant His-tagged BRD9 (unknown origin) incubated for 10 mins by TR-FRET assay. For orientation: TR-FRET usually uses a lanthanide donor and a delayed reading to cut background.

Assay [4] deals with Transcription initiation factor TFIID subunit 1 (Homo sapiens, UniProt P21675). Briefly: Inhibition of recombinant His-tagged TAF1 isoform-1 (unknown origin) using biotinylated ligand incubated for 10 mins by TR-FRET assay.
Sequence of Transcription initiation factor TFIID subunit 1 (P21675 whole entry, canonical isoform): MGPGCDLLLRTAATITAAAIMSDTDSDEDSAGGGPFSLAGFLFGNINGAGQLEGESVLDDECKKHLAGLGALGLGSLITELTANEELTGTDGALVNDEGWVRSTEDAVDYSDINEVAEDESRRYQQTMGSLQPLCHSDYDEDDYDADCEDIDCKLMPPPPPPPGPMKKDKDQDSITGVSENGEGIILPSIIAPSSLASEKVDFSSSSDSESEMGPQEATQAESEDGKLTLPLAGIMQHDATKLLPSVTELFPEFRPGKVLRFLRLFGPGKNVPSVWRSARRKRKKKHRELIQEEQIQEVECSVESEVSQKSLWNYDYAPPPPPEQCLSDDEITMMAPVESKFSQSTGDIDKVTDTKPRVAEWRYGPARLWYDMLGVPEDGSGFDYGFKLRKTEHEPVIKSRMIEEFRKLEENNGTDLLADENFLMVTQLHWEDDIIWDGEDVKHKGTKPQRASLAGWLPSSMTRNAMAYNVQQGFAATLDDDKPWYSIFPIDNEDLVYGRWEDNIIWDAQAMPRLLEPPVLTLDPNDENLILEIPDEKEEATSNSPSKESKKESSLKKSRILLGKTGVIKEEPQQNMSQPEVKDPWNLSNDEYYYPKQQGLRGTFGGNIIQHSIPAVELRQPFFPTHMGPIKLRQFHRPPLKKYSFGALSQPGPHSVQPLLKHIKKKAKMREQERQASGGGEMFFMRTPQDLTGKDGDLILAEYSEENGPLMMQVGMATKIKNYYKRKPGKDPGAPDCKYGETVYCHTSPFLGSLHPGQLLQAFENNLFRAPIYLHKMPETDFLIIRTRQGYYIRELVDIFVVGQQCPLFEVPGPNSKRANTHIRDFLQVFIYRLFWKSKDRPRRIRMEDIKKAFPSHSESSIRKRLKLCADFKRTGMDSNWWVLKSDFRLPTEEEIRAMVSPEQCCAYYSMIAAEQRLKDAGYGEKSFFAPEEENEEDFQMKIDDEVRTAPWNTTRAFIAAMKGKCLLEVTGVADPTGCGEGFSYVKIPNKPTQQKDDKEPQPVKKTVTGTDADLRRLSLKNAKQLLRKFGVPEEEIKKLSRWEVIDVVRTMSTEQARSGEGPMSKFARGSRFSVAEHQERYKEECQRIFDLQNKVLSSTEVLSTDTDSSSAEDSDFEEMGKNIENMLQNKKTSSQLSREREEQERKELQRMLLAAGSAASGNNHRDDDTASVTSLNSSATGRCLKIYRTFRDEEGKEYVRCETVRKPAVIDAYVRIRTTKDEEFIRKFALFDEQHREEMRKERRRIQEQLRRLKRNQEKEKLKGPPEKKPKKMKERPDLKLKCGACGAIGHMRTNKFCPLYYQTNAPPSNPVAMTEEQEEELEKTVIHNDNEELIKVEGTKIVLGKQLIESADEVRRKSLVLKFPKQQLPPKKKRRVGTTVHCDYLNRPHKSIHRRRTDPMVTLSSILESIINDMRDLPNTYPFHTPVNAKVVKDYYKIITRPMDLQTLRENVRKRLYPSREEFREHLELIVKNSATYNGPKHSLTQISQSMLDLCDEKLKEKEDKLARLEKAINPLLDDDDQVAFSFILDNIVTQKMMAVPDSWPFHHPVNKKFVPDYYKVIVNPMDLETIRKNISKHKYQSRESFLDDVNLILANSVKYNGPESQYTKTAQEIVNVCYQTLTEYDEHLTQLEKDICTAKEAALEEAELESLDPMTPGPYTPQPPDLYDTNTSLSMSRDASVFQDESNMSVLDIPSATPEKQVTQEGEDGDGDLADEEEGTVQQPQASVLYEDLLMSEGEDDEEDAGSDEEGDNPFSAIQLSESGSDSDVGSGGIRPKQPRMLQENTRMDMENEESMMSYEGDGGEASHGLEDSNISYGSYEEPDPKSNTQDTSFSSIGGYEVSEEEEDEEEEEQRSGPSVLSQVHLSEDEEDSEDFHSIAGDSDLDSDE
Assay [5] concerns T2, Chromatin remodeling regulator CECR2 (Homo sapiens), Q9BXF3 [Y520I].
T2 sequence (whole entry): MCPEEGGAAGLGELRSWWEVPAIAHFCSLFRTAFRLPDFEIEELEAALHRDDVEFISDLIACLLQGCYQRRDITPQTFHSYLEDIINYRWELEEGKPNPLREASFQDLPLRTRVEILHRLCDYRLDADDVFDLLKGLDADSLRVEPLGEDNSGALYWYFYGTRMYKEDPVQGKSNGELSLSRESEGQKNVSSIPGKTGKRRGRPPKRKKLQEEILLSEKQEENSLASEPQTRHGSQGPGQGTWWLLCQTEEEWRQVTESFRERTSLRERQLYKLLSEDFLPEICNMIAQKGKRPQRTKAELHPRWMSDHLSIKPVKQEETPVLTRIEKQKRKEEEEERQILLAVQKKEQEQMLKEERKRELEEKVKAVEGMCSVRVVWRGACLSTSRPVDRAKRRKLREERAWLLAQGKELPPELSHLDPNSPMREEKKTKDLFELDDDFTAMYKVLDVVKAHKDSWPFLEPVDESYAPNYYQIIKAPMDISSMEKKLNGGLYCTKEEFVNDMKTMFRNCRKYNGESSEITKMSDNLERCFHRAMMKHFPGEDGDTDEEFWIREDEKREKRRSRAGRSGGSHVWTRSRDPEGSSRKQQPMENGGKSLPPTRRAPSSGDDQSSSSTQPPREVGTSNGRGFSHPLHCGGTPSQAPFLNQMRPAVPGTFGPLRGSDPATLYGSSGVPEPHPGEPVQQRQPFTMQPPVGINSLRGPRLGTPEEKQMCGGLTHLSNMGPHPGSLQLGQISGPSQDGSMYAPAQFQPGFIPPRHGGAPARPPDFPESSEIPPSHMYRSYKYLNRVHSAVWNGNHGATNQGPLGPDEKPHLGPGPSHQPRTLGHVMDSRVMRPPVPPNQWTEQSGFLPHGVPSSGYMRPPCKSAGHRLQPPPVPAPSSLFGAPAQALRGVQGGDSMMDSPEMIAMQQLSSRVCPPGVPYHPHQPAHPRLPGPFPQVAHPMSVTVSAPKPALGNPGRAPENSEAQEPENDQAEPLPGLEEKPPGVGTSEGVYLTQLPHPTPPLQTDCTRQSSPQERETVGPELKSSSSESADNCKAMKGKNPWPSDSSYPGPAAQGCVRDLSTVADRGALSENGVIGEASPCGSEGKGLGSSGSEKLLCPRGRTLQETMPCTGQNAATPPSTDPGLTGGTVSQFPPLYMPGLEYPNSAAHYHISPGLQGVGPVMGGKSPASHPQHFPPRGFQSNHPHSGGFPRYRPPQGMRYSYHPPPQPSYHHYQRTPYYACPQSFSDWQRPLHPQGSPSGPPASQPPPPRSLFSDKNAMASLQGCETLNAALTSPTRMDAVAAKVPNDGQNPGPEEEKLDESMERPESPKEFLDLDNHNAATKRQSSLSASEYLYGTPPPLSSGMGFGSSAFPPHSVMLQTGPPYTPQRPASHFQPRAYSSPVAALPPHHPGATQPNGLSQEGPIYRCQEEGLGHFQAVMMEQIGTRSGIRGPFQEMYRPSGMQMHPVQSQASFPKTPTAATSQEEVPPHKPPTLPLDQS
Briefly: Binding affinity to CECR2 Y520I mutant (unknown origin) assessed as change in melting temperature at 10 uM by SYPRO red dye based differential scanning fluorimetry. In short, it runs like this: as §2

The species entered for assay [6] is Homo sapiens. Nature of the assay: Selectivity index, ratio of IC50 for recombinant His-tagged BRD4 bromodomain2 to IC50 for recombinant His-tagged CECR2 (unknown origin). In short, it runs like this:
as §1

Assay [7] addresses SWI/SNF-related matrix-associated actin-dependent regulator of chromatin subfamily A member 2 (Homo sapiens, UniProt P51531). Nature of the assay: Binding affinity to human partial length SMARCA2 expressed in bacterial expression system by BROMOscan assay.

Sequence of Chromatin remodeling regulator CECR2 (Q9BXF3 whole entry, looked up): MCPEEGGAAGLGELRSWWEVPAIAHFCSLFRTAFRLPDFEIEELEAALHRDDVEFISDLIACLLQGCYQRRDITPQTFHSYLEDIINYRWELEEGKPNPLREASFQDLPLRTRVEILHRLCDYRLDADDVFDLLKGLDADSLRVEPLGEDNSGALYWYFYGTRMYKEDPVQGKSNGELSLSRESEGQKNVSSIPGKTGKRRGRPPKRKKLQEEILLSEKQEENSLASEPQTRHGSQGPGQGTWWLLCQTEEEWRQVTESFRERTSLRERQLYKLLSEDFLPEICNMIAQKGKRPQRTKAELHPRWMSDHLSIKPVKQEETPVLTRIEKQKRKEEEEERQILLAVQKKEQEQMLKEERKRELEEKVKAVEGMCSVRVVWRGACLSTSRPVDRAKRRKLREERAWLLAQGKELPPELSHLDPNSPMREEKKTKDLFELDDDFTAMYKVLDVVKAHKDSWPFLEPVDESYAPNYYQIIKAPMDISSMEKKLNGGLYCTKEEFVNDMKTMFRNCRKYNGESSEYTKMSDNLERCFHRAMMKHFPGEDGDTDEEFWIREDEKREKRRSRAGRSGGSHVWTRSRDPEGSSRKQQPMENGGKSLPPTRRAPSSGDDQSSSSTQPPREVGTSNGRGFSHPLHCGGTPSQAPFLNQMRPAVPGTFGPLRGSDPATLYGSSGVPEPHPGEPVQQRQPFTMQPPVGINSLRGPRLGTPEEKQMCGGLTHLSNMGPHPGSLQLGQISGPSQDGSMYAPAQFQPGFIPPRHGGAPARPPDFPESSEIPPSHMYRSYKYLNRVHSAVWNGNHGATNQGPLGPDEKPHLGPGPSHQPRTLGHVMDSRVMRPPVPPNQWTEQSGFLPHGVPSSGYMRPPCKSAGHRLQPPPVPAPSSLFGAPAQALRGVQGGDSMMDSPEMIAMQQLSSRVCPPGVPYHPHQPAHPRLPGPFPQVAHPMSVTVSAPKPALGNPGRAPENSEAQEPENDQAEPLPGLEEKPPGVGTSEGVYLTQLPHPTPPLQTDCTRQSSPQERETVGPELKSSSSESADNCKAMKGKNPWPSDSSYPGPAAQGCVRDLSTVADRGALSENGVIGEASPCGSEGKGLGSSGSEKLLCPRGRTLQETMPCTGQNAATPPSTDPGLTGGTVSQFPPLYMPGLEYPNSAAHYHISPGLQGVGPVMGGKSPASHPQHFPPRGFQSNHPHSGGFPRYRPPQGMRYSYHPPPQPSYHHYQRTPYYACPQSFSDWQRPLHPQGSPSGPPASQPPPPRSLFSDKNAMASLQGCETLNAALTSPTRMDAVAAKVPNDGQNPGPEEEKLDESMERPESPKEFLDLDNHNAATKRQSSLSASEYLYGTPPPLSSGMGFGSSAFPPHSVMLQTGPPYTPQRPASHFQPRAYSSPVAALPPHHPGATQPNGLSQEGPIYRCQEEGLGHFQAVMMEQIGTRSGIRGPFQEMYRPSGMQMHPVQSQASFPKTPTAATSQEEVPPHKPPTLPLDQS
Sequence of SWI/SNF-related matrix-associated actin-dependent regulator of chromatin subfamily A member 2 (P51531 whole entry): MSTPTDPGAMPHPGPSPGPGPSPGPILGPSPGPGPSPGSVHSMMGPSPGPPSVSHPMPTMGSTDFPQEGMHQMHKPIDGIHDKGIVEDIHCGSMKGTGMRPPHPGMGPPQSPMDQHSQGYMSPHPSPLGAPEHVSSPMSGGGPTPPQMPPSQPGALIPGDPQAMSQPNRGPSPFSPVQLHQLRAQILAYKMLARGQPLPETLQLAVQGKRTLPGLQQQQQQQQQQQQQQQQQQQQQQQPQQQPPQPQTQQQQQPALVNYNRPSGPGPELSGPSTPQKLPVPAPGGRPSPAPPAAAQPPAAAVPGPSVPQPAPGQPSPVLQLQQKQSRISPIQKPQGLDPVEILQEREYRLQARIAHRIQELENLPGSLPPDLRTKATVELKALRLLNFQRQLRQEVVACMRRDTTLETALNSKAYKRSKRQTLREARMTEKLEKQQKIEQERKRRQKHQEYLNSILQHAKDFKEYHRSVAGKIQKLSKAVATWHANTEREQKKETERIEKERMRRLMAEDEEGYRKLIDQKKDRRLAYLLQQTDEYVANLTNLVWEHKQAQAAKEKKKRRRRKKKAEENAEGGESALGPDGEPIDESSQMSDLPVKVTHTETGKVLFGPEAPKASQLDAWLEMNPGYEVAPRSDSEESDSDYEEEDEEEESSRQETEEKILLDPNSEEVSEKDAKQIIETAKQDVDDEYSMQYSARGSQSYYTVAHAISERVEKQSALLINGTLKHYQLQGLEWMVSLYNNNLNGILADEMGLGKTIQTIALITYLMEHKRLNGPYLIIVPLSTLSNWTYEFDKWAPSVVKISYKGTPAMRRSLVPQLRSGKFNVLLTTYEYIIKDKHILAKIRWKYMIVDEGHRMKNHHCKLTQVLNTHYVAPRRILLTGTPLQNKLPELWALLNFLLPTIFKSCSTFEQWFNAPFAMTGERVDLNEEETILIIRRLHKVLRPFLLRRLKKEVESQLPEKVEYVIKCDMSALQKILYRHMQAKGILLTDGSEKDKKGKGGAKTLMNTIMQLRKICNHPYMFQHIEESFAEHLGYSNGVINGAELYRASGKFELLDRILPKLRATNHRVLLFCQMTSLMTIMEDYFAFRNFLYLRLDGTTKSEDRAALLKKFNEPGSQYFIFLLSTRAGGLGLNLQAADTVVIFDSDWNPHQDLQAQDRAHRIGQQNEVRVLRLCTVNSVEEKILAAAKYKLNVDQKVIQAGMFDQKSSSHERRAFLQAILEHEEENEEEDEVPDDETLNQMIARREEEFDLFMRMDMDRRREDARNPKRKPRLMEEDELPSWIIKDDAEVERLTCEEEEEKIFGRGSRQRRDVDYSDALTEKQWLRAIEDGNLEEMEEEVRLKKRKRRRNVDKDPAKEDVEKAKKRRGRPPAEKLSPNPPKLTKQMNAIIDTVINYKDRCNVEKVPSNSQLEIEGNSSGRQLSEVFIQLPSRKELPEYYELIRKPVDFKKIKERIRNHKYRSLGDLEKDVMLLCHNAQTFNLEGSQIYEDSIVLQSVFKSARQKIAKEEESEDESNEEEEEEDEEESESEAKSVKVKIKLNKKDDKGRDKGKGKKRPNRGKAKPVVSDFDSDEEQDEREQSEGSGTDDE

Take `C=CCn1cc(-c2cccc(C(=O)N(C)C)c2)c2cc[nH]c2c1=O`: the Ratio IC50 in the assay listed under Homo sapiens [1] and in the assay filed under Homo sapiens [6] was over 10 in each case. The ΔTm in assay [2] was 6 °C; in assay [5] it was -1 °C. For the same compound, the IC50 is 0.29 µM in assay [3] and over 20 µM in assay [4].
Turning to `CN(C)C(=O)c1cccc(-c2cn(C)c(=O)c3[nH]ccc23)c1`, the thermal shift (ΔTm) is 6 °C in assay [2] and 3 °C in assay [5]. Also, the affinity in assay [7], expressed as Kd, was 6.7 µM.
